Assay results: ChEMBL document CHEMBL3997844, “Synthesis and anti-inflammatory activity of isoquebecol” (Bioorg Med Chem, 2017)

Experiments:
[1] = Cytotoxicity against human U937-derived macrophage-like cells assessed as reduction in cell viability after 24 hrs by MTT assay; type: cell-based, U-937; details: read-out: MNCC
In short: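 PMA-differentiated U937 macrophage-like cells (1×10^6 cells/well, RPMI-1% FBS) exposed to 2-fold serial dilutions from 1000 to 7.81 µM for 24 h. Viability read by MTT assay; highest non-cytotoxic concentration recorded.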

U-937 [2] = experiment: Anti-inflammatory activity in human U937-derived macrophage-like cells assessed as inhibition of LPS-induced IL-6 secretion at 250 uM preincubated for 2 hrs followed by LPS addition measured after 24 hrs by ELISA relative to control; type: functional
U-937 [3] = experiment: Anti-inflammatory activity in human U937-derived macrophage-like cells assessed as inhibition of LPS-induced IL-6 secretion at 125 uM preincubated for 2 hrs followed by LPS addition measured after 24 hrs by ELISA relative to control; type: functional
U-937 [4] = experiment: Anti-inflammatory activity in human U937-derived macrophage-like cells assessed as inhibition of LPS-induced IL-6 secretion at 500 uM preincubated for 2 hrs followed by LPS addition measured after 24 hrs by ELISA relative to control; type: functional
U-937 [5] = experiment: Anti-inflammatory activity in human U937-derived macrophage-like cells assessed as inhibition of LPS-induced IL-6 secretion at 62.5 uM preincubated for 2 hrs followed by LPS addition measured after 24 hrs by ELISA relative to control; type: functional
U-937 [6] = experiment: Anti-inflammatory activity in human U937-derived macrophage-like cells assessed as inhibition of LPS-induced IL-6 secretion at 31.25 uM preincubated for 2 hrs followed by LPS addition measured after 24 hrs by ELISA relative to control; type: functional
U-937 [7] = experiment: Anti-inflammatory activity in human U937-derived macrophage-like cells assessed as inhibition of LPS-induced IL-6 secretion preincubated for 2 hrs followed by LPS addition measured after 24 hrs by ELISA; type: functional, cell-based

Row | Structure (SMILES) | MNTC at 24 h [1] | inhibition at 250 µM (U-937 [2]) | inhibition at 125 µM (U-937 [3]) | inhibition at 500 µM (U-937 [4]) | inhibition at 62.5 µM (U-937 [5]) | inhibition at 31.25 µM (U-937 [6]) | inhibition (U-937 [7])
1 | COc1cc(CCO)ccc1O | > 1000 µM | 0.9% | 1.1% | 1.2% |  |  | 
2 | COc1cc(CC(=O)O)ccc1O [HOMOVANILLIC ACID] | > 1000 µM | 0.2% | 0.3% | 0.6% |  |  | 
3 | COc1ccc(C(CO)C(c2ccc(OC)c(O)c2)c2ccc(OC)c(O)c2)cc1O (centres undefined) | 250 µM | 96.9% | 48.3% | 99.7% | 43.3% | 34.5% | Dose-dependent effect
4 | COc1cc(C(O)CO)ccc1O (centres undefined) | 500 µM | 8% | 2.1% | 86.8% |  |  | 
5 | COc1ccc(C(=O)CO)cc1O | 500 µM | 24.1% | 0.8% | 92.5% |  |  | 
6 | CCOC(=O)C(=C(c1ccc(OC)c(O)c1)c1ccc(OC)c(O)c1)c1ccc(OC)c(O)c1 | 62.5 µM | 100% | 97.8% | 100% | 31.2% | 0.8% | 
7 | CCOC(=O)C(c1ccc(OC)c(O)c1)C(c1ccc(OC)c(O)c1)c1ccc(OC)c(O)c1 (centres undefined) | 62.5 µM | 96.8% | 41.3% | 100% | 5.9% | 3% | 
8 | CCOC(=O)C(=C(c1ccccc1)c1ccccc1)c1ccccc1 | < 15.6 µM | 100% | 11% | 100% | 0.5% | 0.5% | 
9 | CCOC(=O)Cc1ccc(O)c(OC)c1 | > 1000 µM | 0.4% | 0.2% | 0.8% |  |  | 
10 | COc1ccc(CC(=O)O)cc1O | > 1000 µM | 2.1% | 0.5% | 2% |  |  | 
11 | COc1cc(Cc2ccc(O)c(OC)c2)ccc1O | 500 µM | 90.5% | 27.5% | 98.1% |  |  | 
12 | OCC(c1ccccc1)C(c1ccccc1)c1ccccc1 (centres undefined) | 31.2 µM | 100% | 100% | 100% | 15.6% | 1.4% | 
13 | COc1ccc(C(O)CO)cc1O (centres undefined) | 500 µM | 20.9% | 1.4% | 83.8% |  |  | 
14 | COc1cc(C(CO)C(c2ccc(O)c(OC)c2)c2ccc(O)c(OC)c2)ccc1O (centres undefined) | 500 µM | 84.7% | 55.3% | 93.8% | 4.7% | 3.7% | Dose-dependent effect
15 | CCOC(=O)C(c1ccc(O)c(OC)c1)C(c1ccc(O)c(OC)c1)c1ccc(O)c(OC)c1 (centres undefined) | 250 µM | 91.9% | 34.6% | 100% | 9.4% | 4% | 
16 | CCOC(=O)C(c1ccccc1)C(c1ccccc1)c1ccccc1 (centres undefined) | 62.5 µM | 85.3% | 2% | 99.8% | 0.4% | 0.2% | 
17 | COc1ccc(CCO)cc1O | > 1000 µM | 2.7% | 0.9% | 5.1% |  |  | 
18 | COc1cc(C(=O)CO)ccc1O | 500 µM | 64.4% | 4.9% | 90.1% |  |  | 
19 | COc1ccc(Cc2ccc(OC)c(O)c2)cc1O | 500 µM | 92.5% | 50.7% | 99.8% |  |  | 
20 | CCOC(=O)Cc1ccc(OC)c(O)c1 | > 1000 µM | 3.2% | 0.8% | 8.3% |  |  | 
21 | CCOC(=O)C(=C(c1ccc(O)c(OC)c1)c1ccc(O)c(OC)c1)c1ccc(O)c(OC)c1 | 62.5 µM | 100% | 99.5% | 100% | 11.2% | 2.5% | 
